This is a sample that favours compounds with a hit; in the whole collection about 10% have one here.
PMI act hi M6P – human PMI activators, high substrate, primary screen, biochemical, fluorescence intensity, near-saturating mannose 6-phosphate | Mannose-6-phosphate isomerase (Homo sapiens), P34949 | coupled PMI enzyme assay, resazurin fluorescence, 20 min; active compounds read high; 1 = untreated enzyme, 0 = substrate-free blank | activation factor at 20 µM | 0.34% of 190,000 active | AID 1216, 2008;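 active means activation factor of 2 or more at 20 µM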
Target sequence (P34949 whole entry, looked up): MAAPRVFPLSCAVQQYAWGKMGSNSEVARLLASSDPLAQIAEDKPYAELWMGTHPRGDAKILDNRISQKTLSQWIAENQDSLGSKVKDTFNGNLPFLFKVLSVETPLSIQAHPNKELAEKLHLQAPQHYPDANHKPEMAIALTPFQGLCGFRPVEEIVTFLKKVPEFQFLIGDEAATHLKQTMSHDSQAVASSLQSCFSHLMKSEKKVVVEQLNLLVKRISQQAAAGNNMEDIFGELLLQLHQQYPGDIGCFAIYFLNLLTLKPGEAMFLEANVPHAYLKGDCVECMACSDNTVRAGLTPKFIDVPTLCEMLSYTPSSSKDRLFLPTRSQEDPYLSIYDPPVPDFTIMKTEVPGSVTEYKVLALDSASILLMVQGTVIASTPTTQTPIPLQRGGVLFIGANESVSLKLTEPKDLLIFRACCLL
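Test system: human PMI in coupled enzyme assay; Input: PMI at 15 ng/mL final; Medium: HEPES buffer, pH 7.4; Schedule: 20 min incubation at room temperature; Technique: resorufin fluorescence at Ex 544/Em 590 nm; Compound: 20 µM single dose; Probe or stimulus: Near-saturating mannose-6-phosphate, 1.0 mM.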
WT yeast gro inh – growth inhibition of WT strain, primary screen, mitochondrial fusion inhibitor project, WT and mutant strains, chemical genetic; mitochondrial fusion phenotypic screen; inhibition, % at 10 µM; 2.1% of 190,000 active; in the data active means inhibition above about 58%; tested in S. cerevisiae
PMI activator – activators of human PMI, primary screen, biochemical, fluorescence intensity, near-Km mannose 6-phosphate; purified human PMI, coupled resazurin fluorescence, 20 min; active compounds read high; 1 = vehicle control, 0 substrate-free wells; activation factor at 20 µM; 0.005% of 190,000 active; AID 1214, 2008;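 active means activation factor of 2 or more at 20 µM, relative to plate controls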
L major viab – Leishmania major promastigote growth inhibition, primary screen. inhibition, % at 10 µM. Leishmania major promastigotes, resazurin fluorescence viability. 9% of 200,000 active; in the data active means inhibition above about 50%;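 further: promastigotes grown with compound for 44 hours at 28 °C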
Diaphorase act – compounds boosting diaphorase resazurin reduction – biochemical, uHTS, resorufin fluorescence, counter-screen for diaphorase-coupled primary assays, primary screen | 0.005% of 190,000 active | AID 1229, 2008 | Diaphorase/resazurin coupled assay, 16 min; active compounds read high; 1 = vehicle wells, 0 = NADH-free wells | activation factor at 20 µM;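 active means diaphorase activity raised at least twofold by the compound at 20 µM; inactive means activation factor below 2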
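Assay system: bacterial diaphorase enzyme (C. kluyveri) / Input: enzyme 0.07 U/mL final / Medium: 50 mM HEPES pH 7.4 with 4.542 mM MgCl2, 0.005% Tween 20 / Doses: single compound dose of 20 µM, 1% DMSO final / Incubation: 16 min enzyme reaction, ambient temperature / Signal: fluorescence, excitation 544 nm and emission 590 nm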
The depositor's hits bear a star; x = no result shown.

SMILES | PMI act hi M6P | WT yeast gro inh | PMI activator | L major viab | Diaphorase act
Cc1cc(C)c(S(=O)(=O)NNC(=O)C2CCN(Cc3ccccc3)CC2)c(C)c1 | 0.9 | -6 | 0.9 | 91* | 1
CCO[C@H]1OC(C(=O)NCc2ccccc2)=C[C@@H](c2cn(C(C)=O)c3ccccc23)[C@@H]1CCCO | 0.8 | 3 | 0.8 | 82* | 0.7
CCCCc1ccc(NC(=O)C(C)CC)cc1 (centres undefined) | x | 11 | x | 12 | x
CC(c1ccc(F)cc1)n1c(-c2cccs2)n[nH]c1=S (centres undefined) | 1 | 36 | 1 | -4 | 0.8
COc1ccc(S(=O)(=O)N2Cc3ccccc3CC2C(=O)Nc2nccs2)cc1 (centres undefined) | 1 | -4 | 1 | 99* | 0.9
O=C(C1=C[C@H](C2CCCCC2)C[C@H](OCCCCO)O1)N1CCN(Cc2ccc3c(c2)OCO3)CC1 | 1 | 13 | 0.9 | 97* | 0.7
COc1ccccc1/C=C/C=N\N1CCN(Cc2ccccc2Cl)CC1 | 1.2 | 63* | 1.1 | 65* | 0.9
O=C(Nc1ccc(S(=O)(=O)N2CCN(Cc3ccccc3)CC2)cc1)c1cnccn1 | 1 | 60* | 1 | -7 | 1
COc1ccc(C2c3sc(=O)[nH]c3SC3C4CCC(C4)C23)cc1 (centres undefined) | 0.9 | 65* | 0.8 | 19 | 0.8
O=C(c1ccc2ncsc2c1)N1CCN(c2ccccc2Cl)CC1 | 1 | 16 | 1.1 | 38 | 0.9
Cc1ccc2cc(C)c3nnc(SCC(=O)Nc4nc5c(s4)CCCC5)n3c2c1C | 1 | 33 | 1 | 0 | 0.7
O=C(Nc1nnc(SCc2ccc(F)cc2)s1)c1ccc2c(c1)C(=O)N(c1ccccc1Cl)C2=O | 1 | 5 | 0.9 | -12 | 1.1
Cc1nc([N+](=O)[O-])c(SCC(N)=O)n1Cc1ccccc1 | 0.9 | -2 | 1 | 0 | 0.9
Cc1c(C(=O)NCC(C)C)sc2nc(-c3ccc(F)cc3)cn12 | 1 | 6 | 1 | -3 | 0.9
CC(=O)Nc1ccc(N=NN2CCOCC2)cc1 | 1.4 | -6 | 1.3 | 0 | 0.9
CN(C)C(=O)c1cn(-c2ccccc2)nc1-c1cc2ccccc2oc1=O | 1 | -13 | 1 | -2 | 1.1
Clc1ccc2c(c1)C(N1CCNCC1)Cc1ccccc1S2 (centres undefined) | 0.9 | 90 | 1 | 100* | 1
COc1ccc(/C(C)=N/Nc2ccc(C(=O)O)cc2)c(OC)c1 | 1.6 | -16 | 1.6 | 53* | 0.8
Cc1sc2ncnc(Sc3nnnn3-c3ccccc3)c2c1C | 1 | -14 | 1 | 89* | 0.8
CCC(=O)Oc1ccc(C(=O)Nc2ccc3c(c2)C(=O)N(C2CCCCC2)C3=O)cc1 | 1.1 | -6 | 1.1 | 1 | 0.9
COc1cccc(C2=NC(C)(C)NC(c3ccccc3O)C2)c1 (centres undefined) | 0.9 | 1 | 0.9 | 97* | 0.9
C=CCn1c(-c2ccc(OC)cc2)nc2ccccc21 | 1 | 0 | 0.9 | 96* | 1
CCCCCCC1CC(=O)NC(=S)N1 (centres undefined) | 0.9 | 16 | 1 | 0 | 0.9
COc1ccccc1NS(=O)(=O)c1cccc(C(=O)N/N=C(\C)c2ccc(-n3ccnc3)cc2)c1 | 1 | -2 | 0.9 | 100* | 0.9
Cc1ccc(C(=O)Nc2ccc(S(=O)(=O)NCc3ccco3)cc2)cc1 | 1.2 | 66* | 1.1 | -3 | 0.9
SMILES | PMI act hi M6P | WT yeast gro inh | PMI activator | L major viab | Diaphorase act
COc1ccc(C(c2nnnn2CCc2ccccc2)N2CCN(C3CCCC3)CC2)cc1OC (centres undefined) | 1.2 | -1 | 1.1 | 100* | 0.9
O=c1cc(O)nc(SCc2ccccc2)n1-c1ccc(Cl)cc1 | 1 | -9 | 1 | -6 | 1
CC(C)Oc1ccccc1/C=N/Nc1ccccc1[N+](=O)[O-] | 0.9 | 20 | 0.8 | 7 | 0.8
COc1ccc(/C=C/C=C2\NC(=S)NC2=O)cc1 | 1.3 | 5 | 1.4 | -4 | 0.8
CC1(C)CC(c2nc(-c3ccc(Cl)cc3)cs2)CCS1 (centres undefined) | 1 | 66* | 0.9 | -4 | 0.9
COc1ccccc1NC(=O)Nc1nnc(CC(=O)Nc2ccccc2)s1 | 1 | 7 | 0.9 | -6 | 1
CC(=O)Nc1ccc(S(=O)(=O)N2CCC(NC(C)=O)(c3cccc(F)c3)CC2)cc1 | 1 | -1 | 1 | -4 | 0.9
CCN(CC)CCNC(=O)c1ccc(Sc2ccc(Cl)cc2)c(NC(C)=O)c1 | 1.1 | 2 | 1.2 | 0 | 1.1
Cc1ccc(Sc2cnn(-c3ccccc3)c(=O)c2Cl)cc1 | 0.9 | 76* | 1 | 24 | 0.9
NNc1nc(Nc2ccccc2)nc(N2CCCCC2)n1 | 1 | 20 | 0.9 | 100* | 1
Cn1c(-c2ccc3c(c2)OCO3)cnc1NC(=O)CCC(=O)NCCc1ccccc1 | 1.1 | 13 | 1.1 | -1 | 1
COc1cc(CNC23CC4CC(CC(C4)C2)C3)ccc1OCc1ccccc1 | 0.9 | 19 | 0.9 | 79* | 0.9
CC(=O)Nc1ccc(Nc2nc(C)c([N+](=O)[O-])c(Nc3ccc(NC(C)=O)cc3)n2)cc1 | 1 | -11 | 1 | -12 | 0.9
COc1ccccc1NC(=S)NCCc1ccc(F)cc1 | 0.9 | 8 | 0.9 | 12 | 0.9
O=C1CC(c2ccc3c(c2)OCO3)c2cc3c(cc2N1)OCCO3 (centres undefined) | 0.9 | -12 | 0.8 | 31 | 0.8
Cc1cc(Cl)cc(Br)c1OCCNCC(C)O (centres undefined) | 0.9 | 9 | 0.9 | 5 | 1
Cc1nnc(-c2ccc(Cl)cc2)[nH]c1=O | 1 | 3 | 1 | -2 | 0.9
Cc1cccc2sc(N(CCCN(C)C)C(=O)c3nc4ccccc4s3)nc12 | 1 | 20 | 1 | 78* | 0.9
Cc1c(/C=N/NC(=O)CNc2ccccc2)c2ccccn2c1C(=O)c1ccncc1 | 0.9 | 3 | 0.9 | 100* | 0.8
COCCNC(=S)N1CCN(Cc2cccc(OC)c2)CC1 | 1.1 | -3 | 1 | 3 | 0.9
Cc1ccc(SCc2cn3c(C)csc3n2)cc1 | 1.1 | 74* | 1 | -1 | 1
Cc1cc(C(=O)CC#N)c(C)n1-c1ccc(OC(F)F)cc1 | 0.9 | -2 | 1.2 | -3 | 0.9
Cc1nn2cc(-c3ccc(Cl)cc3)cnc2c1Cl | 1 | 6 | 1 | 1 | 0.9
O=S(=O)(c1ccccc1)c1cnc(-c2cccnc2)nc1-c1ccc(Cl)cc1Cl | 0.8 | 67* | 0.8 | 16 | 0.7
C=CCOc1ccccc1/C=c1\sc2nc(=O)c(C)nn2c1=O | 1 | -13 | 1.1 | 100* | 0.9

Compound activity deposited in PubChem by several laboratories.
